Experimental findings from ChEMBL document CHEMBL2375270, “Structure-based design, SAR analysis and antitumor activity of PI3K/mTOR dual inhibitors from 4-methylpyridopyrimidinone series” (Bioorg Med Chem Lett, 2013) are described below.

Data set [1] in a line: Permeability across dog RRCK cells. Format: ADME, cell-based, Canis lupus familiaris, MDCKII-LE. The conditions noted are these: MDCK, read-out: permeability.
The test system of data set [2] is Plasma. Briefly: Drug metabolism in human plasma assessed as formation of glucuronide conjugate at 8 mg, po qd for 21 days by HPLC analysis. Type of data set: ADME, organism-based. The following applies: in vivo, 504 h. Summed up:
(§1)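 Human plasma came from patients given 8 mg once daily in a clinical dose-escalation study. Metabolites were profiled from the total ion chromatogram. Peaks were assigned by retention time and molecular ion (m/z) against reference standards and parent drug.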

In data set [3] the test system is Plasma. Briefly: Drug metabolism in human plasma assessed as formation of 2-((trans)-4-(2-amino-6-(6-methoxypyridin-3-yl)-4-methyl-7-oxopyrido[2,3-d]pyrimidin-8(7H)-yl)cyclohexyloxy)acetic acid at 8 mg, po qd for 21 days by HPLC analysis. Format: ADME, organism-based. The conditions noted are these: in vivo, 504 h. The procedure, abridged:
as §1

Data set [4] in a line: Toxicity against nu/nu mouse. The following applies: in vivo. Format: organism-based. The procedure, abridged: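 Tolerability assessed in mice bearing U87 xenografts during tumour growth inhibition studies. Groups received vehicle or 1, 3 or 10 mg/kg. Plasma free drug levels and AKT phosphorylation were sampled at 1 h and 24 h in the top-dose group.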
Data set [5] can be described thus: Oral bioavailability in rat. Type of data set: ADME, organism-based. The following applies: in vivo.
Data set [6] in a line: Volume of distribution at steady state in rat. The conditions noted are these: in vivo, read-out: Vdss. Type of data set: ADME, organism-based.

Usually bioavailability stands for dose-corrected exposure relative to a reference, in per cent.

Consider `Cc1nc(N)nc2c1cc(-c1cnc3ccccc3c1)c(=O)n2[C@H]1CC[C@H](OCO)CC1`, for which the Papp in data set [1] amounted to 19.7 ×10⁻⁶ cm/s.

Regarding `Cc1nc(N)nc2c1cc(-c1cn[nH]c1)c(=O)n2[C@H]1CC[C@@H](OCC(N)=O)CC1`, in data set [1], the Papp amounted to 0.151 ×10⁻⁶ cm/s.

In the case of `COc1ccc(-c2cc3c(C)nc(N)nc3n([C@H]3CC[C@@H](OCC(N)=O)CC3)c2=O)cn1`, in data set [1], the Papp was 30.3 ×10⁻⁶ cm/s.

For `COc1ccc(-c2cc3c(C)nc(N)nc3n([C@H]3CC[C@H](OCCO)CC3)c2=O)cn1` [PF-04691502], the Drug metabolism entry in the data set on Plasma [2] and in the data set with Plasma [3] was “Active” in each case.

In the case of `Cc1nc(N)nc2c1cc(-c1cnc3ccccc3c1)c(=O)n2[C@H]1CC[C@H](OCC(N)=O)CC1`, in data set [1], the Papp came out at 9.02 ×10⁻⁶ cm/s.

As for `COc1ncc(-c2cc3c(C)nc(N)nc3n([C@H]3CC[C@H](OCO)CC3)c2=O)cn1`, the Papp in data set [1] amounted to 21.3 ×10⁻⁶ cm/s.

As for `COc1ncc(-c2cc3c(C)nc(N)nc3n([C@H]3CC[C@@H](OCC(N)=O)CC3)c2=O)cc1F`, the Papp in data set [1] came to 26.2 ×10⁻⁶ cm/s.

For `COc1ncc(-c2cc3c(C)nc(N)nc3n([C@H]3CC[C@H](OCO)CC3)c2=O)cc1F`, the MTD in data set [4] stood at 10 mg/kg. Further, the bioavailability in data set [5] turned out to be 79%. Moreover, in data set [6], the Vd came out at 4.08 L/kg.

For `Cc1nc(N)nc2c1cc(-c1cnc3ccccc3c1)c(=O)n2[C@H]1CC[C@@H](OCO)CC1`, the Papp in data set [1] worked out at 41.6 ×10⁻⁶ cm/s.

Turning to `COc1ncc(-c2cc3c(C)nc(N)nc3n([C@H]3CC[C@H](OCC(N)=O)CC3)c2=O)cc1F`, the Papp in data set [1] turned out to be 26.2 ×10⁻⁶ cm/s.

With `Cc1nc(N)nc2c1cc(-c1cn[nH]c1)c(=O)n2[C@H]1CC[C@@H](OCO)CC1`, the Papp in data set [1] was found to be 12.6 ×10⁻⁶ cm/s.

`COc1ncc(-c2cc3c(C)nc(N)nc3n([C@H]3CC[C@@H](OCC(N)=O)CC3)c2=O)cn1`: the Papp in data set [1] stood at 30.1 ×10⁻⁶ cm/s.

For `COc1ncc(-c2cc3c(C)nc(N)nc3n([C@H]3CC[C@H](OCC(N)=O)CC3)c2=O)cn1`, in data set [1], the Papp worked out at 29.8 ×10⁻⁶ cm/s.

Turning to `COc1ccc(-c2cc3c(C)nc(N)nc3n([C@H]3CC[C@H](OCC(N)=O)CC3)c2=O)cn1`, the Papp in data set [1] came to 4.58 ×10⁻⁶ cm/s.

Regarding `Cc1nc(N)nc2c1cc(-c1cnc3ccccc3c1)c(=O)n2[C@H]1CC[C@@H](OCC(N)=O)CC1`, the Papp in data set [1] is 4.57 ×10⁻⁶ cm/s.

For the compound `COc1ccc(-c2cc3c(C)nc(N)nc3n([C@H]3CC[C@H](OCC(=O)O)CC3)c2=O)cn1`, the Papp in data set [1] amounted to 0.295 ×10⁻⁶ cm/s.

For the compound `Cc1nc(N)nc2c1cc(-c1cnn(C)c1)c(=O)n2[C@H]1CC[C@@H](OCO)CC1`, the Papp in data set [1] was determined as 23.3 ×10⁻⁶ cm/s.
